Measured values as given in ChEMBL document CHEMBL4304827, “Design, synthesis and evaluation of structurally diverse chrysin-chromene-spirooxindole hybrids as anticancer agents” (Bioorg Med Chem, 2019).

What was measured:
NCI-H1299 = test: Antiproliferative activity against human H1299 cells assessed as reduction in cell proliferation incubated for 48 hrs by MTT assay; format: functional, cell-based; details: NCI-H1299, 48 h
Method in brief: (§1)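 Log-phase cells were plated at 5 × 10^3/well in RPMI-1640 with 10% FBS and cultured 24 h. Compounds were added at graded concentrations (DMSO <0.1%) for 48 h. MTT (5 mg/mL) was added for about 4 h, formazan was dissolved in DMSO and A490 was read. IC50 was calculated from ≥3 independent experiments and reported as mean ± SD. Chrysin served as positive control.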

A549 = test: Antiproliferative activity against human A549 cells assessed as reduction in cell proliferation incubated for 48 hrs by MTT assay; format: functional, cell-based; details: A549, 48 h; method in brief: as §1
PC-3 = test: Antiproliferative activity against human PC3 cells assessed as reduction in cell proliferation incubated for 48 hrs by MTT assay; format: functional, cell-based; details: PC-3, 48 h; method in brief: as §1
K562 = test: Antiproliferative activity against human K562 cells assessed as reduction in cell proliferation incubated for 48 hrs by MTT assay; format: functional, cell-based; details: K562, 48 h; method in brief: as §1
MRC5 = test: Cytotoxicity against human MRC5 cells assessed as reduction in cell proliferation incubated for 48 hrs by MTT assay; format: cell-based; details: MRC5, 48 h; method in brief: as §1

| SMILES | IC50 (NCI-H1299) [µM] | IC50 (A549) [µM] | IC50 (PC-3) [µM] | IC50 (K562) [µM] | IC50 (MRC5) [µM] |
| --- | --- | --- | --- | --- | --- |
| Cc1ccc2c(c1)C1(C(=O)N2C)C(C#N)=C(N)Oc2cc3oc(-c4ccccc4)cc(=O)c3c(O)c21 (stereo not given) | 10.2 | 7.06 | > 50 | 5.87 | – |
| O=c1cc(-c2ccccc2)oc2cc(O)cc(O)c12 [CHRYSIN] | > 50 | > 50 | > 50 | > 50 | > 100 |
| CCN1C(=O)C2(C(C#N)=C(N)Oc3cc4oc(-c5ccccc5)cc(=O)c4c(O)c32)c2cccc(C)c21 (stereo not given) | > 50 | > 50 | > 50 | > 50 | – |
| CN1C(=O)C2(C(C#N)=C(N)Oc3cc4oc(-c5ccccc5)cc(=O)c4c(O)c32)c2ccccc21 (stereo not given) | > 50 | > 50 | > 50 | > 50 | – |
| N#CC1=C(N)Oc2cc3oc(-c4ccccc4)cc(=O)c3c(O)c2C12C(=O)N(Cc1ccccc1)c1ccc(F)cc12 (stereo not given) | > 50 | > 50 | > 50 | > 50 | – |
| Cc1ccc2c(c1)C1(C(=O)N2)C(C#N)=C(N)Oc2cc3oc(-c4ccccc4)cc(=O)c3c(O)c21 (stereo not given) | > 50 | > 50 | > 50 | > 50 | – |
| N#CC1=C(N)Oc2cc3oc(-c4ccccc4)cc(=O)c3c(O)c2C12C(=O)N(Cc1ccccc1)c1c(Cl)cccc12 (stereo not given) | > 50 | > 50 | > 50 | 47.8 | – |
| CN1C(=O)C2(C(C#N)=C(N)Oc3cc4oc(-c5ccccc5)cc(=O)c4c(O)c32)c2cc(Cl)ccc21 (stereo not given) | 11.2 | 4.72 | 21.4 | 4.34 | – |
| Cc1ccc2c(c1)C1(C(=O)N2Cc2ccccc2)C(C#N)=C(N)Oc2cc3oc(-c4ccccc4F)cc(=O)c3c(O)c21 (stereo not given) | > 50 | > 50 | > 50 | > 50 | – |
| CN1C(=O)C2(C(C#N)=C(N)Oc3cc4oc(-c5ccccc5)cc(=O)c4c(O)c32)c2cccc(Cl)c21 (stereo not given) | > 50 | > 50 | > 50 | 41.4 | – |
| CCN1C(=O)C2(C(C#N)=C(N)Oc3cc4oc(-c5ccccc5)cc(=O)c4c(O)c32)c2cc(C)ccc21 (stereo not given) | > 50 | > 50 | > 50 | > 50 | – |
| CC(C)(C)OC(=O)CN1C(=O)C2(C(C#N)=C(N)Oc3cc4oc(-c5ccccc5)cc(=O)c4c(O)c32)c2ccccc21 (stereo not given) | > 50 | > 50 | > 50 | > 50 | – |
| CCN1C(=O)C2(C(C#N)=C(N)Oc3cc4oc(-c5ccc(OC)cc5OC)cc(=O)c4c(O)c32)c2cc(Cl)ccc21 (stereo not given) | > 50 | > 50 | > 50 | 8.45 | – |
| COc1ccc2c(c1)C1(C(=O)N2Cc2ccccc2)C(C#N)=C(N)Oc2cc3oc(-c4ccccc4)cc(=O)c3c(O)c21 (stereo not given) | > 50 | > 50 | > 50 | > 50 | – |
| N#CC1=C(N)Oc2cc3oc(-c4ccccc4)cc(=O)c3c(O)c2C12C(=O)Nc1ccccc12 (stereo not given) | > 50 | 37.6 | > 50 | 36.4 | – |
| Cc1ccc2c(c1)C1(C(=O)N2Cc2ccccc2)C(C#N)=C(N)Oc2cc3oc(-c4ccccc4)cc(=O)c3c(O)c21 (stereo not given) | > 50 | > 50 | > 50 | > 50 | – |
| N#CC1=C(N)Oc2cc3oc(-c4ccccc4)cc(=O)c3c(O)c2C12C(=O)Nc1c(Cl)cccc12 (stereo not given) | > 50 | > 50 | > 50 | 37.5 | – |
| CCN1C(=O)C2(C(C#N)=C(N)Oc3cc4oc(-c5ccc(OC)cc5OC)cc(=O)c4c(O)c32)c2cc(Br)ccc21 (stereo not given) | > 50 | > 50 | > 50 | 16.1 | – |
| N#CC1=C(N)Oc2cc3oc(-c4ccccc4)cc(=O)c3c(O)c2C12C(=O)N(Cc1ccccc1)c1ccc(Cl)cc12 (stereo not given) | > 50 | > 50 | > 50 | 36.3 | – |
| COc1ccc(-c2cc(=O)c3c(O)c4c(cc3o2)OC(N)=C(C#N)C42C(=O)N(C)c3ccc(C)cc32)c(OC)c1 (stereo not given) | > 50 | > 50 | > 50 | 12.2 | – |
| N#CC1=C(N)Oc2cc3oc(-c4ccccc4)cc(=O)c3c(O)c2C12C(=O)N(Cc1ccccc1)c1ccc(Br)cc12 (stereo not given) | > 50 | > 50 | > 50 | 36.4 | – |
| N#CC1=C(N)Oc2cc3oc(-c4ccccc4)cc(=O)c3c(O)c2C12C(=O)Nc1cc(Br)ccc12 (stereo not given) | 14.4 | 9.34 | 24.8 | 8.7 | – |
| COc1ccc(-c2cc(=O)c3c(O)c4c(cc3o2)OC(N)=C(C#N)C42C(=O)N(Cc3ccccc3)c3ccccc32)c(OC)c1 (stereo not given) | > 50 | > 50 | > 50 | > 50 | – |
| N#CC1=C(N)Oc2cc3oc(-c4ccccc4)cc(=O)c3c(O)c2C12C(=O)Nc1cc(Cl)ccc12 (stereo not given) | 16.6 | 8.47 | 25.7 | 9.25 | – |
| Cc1cccc2c1N(Cc1ccccc1)C(=O)C21C(C#N)=C(N)Oc2cc3oc(-c4ccccc4)cc(=O)c3c(O)c21 (stereo not given) | > 50 | > 50 | > 50 | > 50 | – |
| N#CC1=C(N)Oc2cc3oc(-c4ccccc4)cc(=O)c3c(O)c2C12C(=O)N(c1ccccc1)c1ccccc12 (stereo not given) | > 50 | > 50 | > 50 | > 50 | – |
